TDP2 absorb – blocks human TDP2 phosphodiesterase activity; recombinant TDP2, T5PNP hydrolysis, p-nitrophenol absorbance 415 nm; inhibition, % at 12.8 µM; 0.34% of 370,000 active; AID 720702;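 active = inhibition above the mean of all tested compounds plus 3 SD, set per campaign, cut at about 25% in these data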;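 also: 0% = DMSO with enzyme and 100% = buffer with substrate but no TDP2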
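Test system: human TDP2 enzyme; Input: 120 nM TDP2 per well; Buffer or medium: Mg2+-containing Tris-HCl buffer, pH 7.5; Reagent: 5 mM T5PNP; Dosing: 12.8 µM single point, 1% DMSO; Incubation: reaction 2 h, 37 °C; Detection: p-Nitrophenol epi absorbance; Read-out: % inhibition relative to enzyme-containing and enzyme-free wells; Replicates: single well per compound.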
LEDGF integ inh – blocks HIV-1 LEDGF/p75-dependent DNA integration. TR-FRET IN-LEDGF/p75 DNA integration, Eu/Cy5. inhibition, % at 3.7 µM. 0.64% of 370,000 active;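 active = inhibition above the screen-wide mean plus 3 SD, cut at about 13% in these data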;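 also: signal is the Cy5 over europium emission ratio at 671 and 618 nm; 0% = plate median of compound wells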
MBD2 DNA inh – blocks human MBD2 binding to methylated DNA; Q9UBB5; TR-FRET, MBD2 binding to methylated oligonucleotide; inhibition, % at 4.4 µM; 0.31% of 370,000 active; AID 686964; in the data active = inhibition above about 13%
Target sequence (Q9UBB5 whole entry, looked up): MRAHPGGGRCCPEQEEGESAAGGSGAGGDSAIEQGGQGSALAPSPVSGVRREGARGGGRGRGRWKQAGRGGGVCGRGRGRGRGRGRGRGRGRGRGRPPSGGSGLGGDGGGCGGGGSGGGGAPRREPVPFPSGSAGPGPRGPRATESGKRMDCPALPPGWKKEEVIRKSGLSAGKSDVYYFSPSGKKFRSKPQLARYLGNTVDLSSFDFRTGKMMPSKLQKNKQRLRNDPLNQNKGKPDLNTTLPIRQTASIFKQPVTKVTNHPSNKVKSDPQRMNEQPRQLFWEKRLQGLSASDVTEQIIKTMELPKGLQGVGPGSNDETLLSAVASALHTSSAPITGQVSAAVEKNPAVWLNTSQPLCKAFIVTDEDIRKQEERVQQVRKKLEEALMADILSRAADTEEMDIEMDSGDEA
UHRF1 MBD2 ctr – human UHRF1 methylated DNA binding inhibitors; inhibition, % at 4.4 µM; 0.75% of 370,000 active; Q96T88; UHRF1 binding to methylated oligo, TR-FRET; in the data active = inhibition above about 21%;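 also: UHRF1 SRA domain binding a hemimethylated CpG hairpin DNA probe; 0% = median of test compound wells and 100% = reference inhibitor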
TDP2 confirm – confirmation of human TDP2 inhibitors; inhibition, % at 12.8 µM; recombinant human TDP2, absorbance read-out; shares compounds with TDP2 absorb; 22% of 1,100 active; in the data active = inhibition above about 25%;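 also: 0% = vehicle with enzyme and 100% = no enzyme buffer only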
* = called active by the depositor. Sampled rows, rich in hits. Any-hit rate of the full collection: about 1.6%.

Results for O=C(COC(=O)CCCNC(=O)c1ccc(Cl)cc1)NCc1ccccc1Cl ?
TDP2 absorb: 8; LEDGF integ inh: -1; MBD2 DNA inh: 3; UHRF1 MBD2 ctr: 0

How did COc1cc2c(=O)n(CCC(=O)NCC3CCCO3)c(=O)n(CC(=O)Nc3ccc(F)cc3)c2cc1OC (configuration not stated) do in these assays?
TDP2 absorb: 24*; LEDGF integ inh: 2; MBD2 DNA inh: -4; UHRF1 MBD2 ctr: 2; TDP2 confirm: -7

How did CC(C)NC(=O)c1c(CSc2ccc(Cl)cc2)noc1C(=O)NCc1ccccc1 do in these assays?
TDP2 absorb: -8; LEDGF integ inh: -3; MBD2 DNA inh: 10; UHRF1 MBD2 ctr: 2

What do the screens show for `O=C(CN1CCCCC1)Nc1c2c(nc3ccccc13)N(c1ccccc1)CC2`?
TDP2 absorb: 45*; LEDGF integ inh: 14*; MBD2 DNA inh: 2; UHRF1 MBD2 ctr: 1; TDP2 confirm: 9

What do the screens show for `Cn1c(=O)n(Cc2ccccc2)c2ccccc21`?
TDP2 absorb: -4; LEDGF integ inh: -5; MBD2 DNA inh: 2; UHRF1 MBD2 ctr: 1

How did CSC1=NC(=O)/C(=C\c2cccc3ccccc23)S1 do in these assays?
TDP2 absorb: 25*; LEDGF integ inh: 4; MBD2 DNA inh: -3; UHRF1 MBD2 ctr: -4; TDP2 confirm: 0

Results for O=C(COC(=O)c1cncc(Br)c1)NCc1ccc(F)cc1 ?
TDP2 absorb: 7; LEDGF integ inh: -1; MBD2 DNA inh: -2; UHRF1 MBD2 ctr: 6

How did CC1CCCC(NC(=O)COC(=O)c2ccc([N+](=O)[O-])s2)C1C (configuration not stated) do in these assays?
TDP2 absorb: 32*; LEDGF integ inh: -3; MBD2 DNA inh: 2; UHRF1 MBD2 ctr: 1; TDP2 confirm: 37*

Results for O=C(N/N=C/c1cc(Cl)ccc1O)c1cccnc1 ?
TDP2 absorb: 60*; LEDGF integ inh: -5; MBD2 DNA inh: -2; UHRF1 MBD2 ctr: -3; TDP2 confirm: -13

What do the screens show for `COc1cccc(NC(=S)NC(=O)/C=C/c2ccco2)c1`?
TDP2 absorb: -4; LEDGF integ inh: 0; MBD2 DNA inh: -2; UHRF1 MBD2 ctr: 0

What do the screens show for `COc1cccc(-c2cnc3c(NC=O)cc(-c4ccccc4)cn23)c1`?
TDP2 absorb: 0; LEDGF integ inh: -1; MBD2 DNA inh: -3; UHRF1 MBD2 ctr: -2

Results for CCCCc1c(-c2ccccc2OC)ncn1C(C)c1ccc(Cl)cc1 (configuration not stated) ?
TDP2 absorb: -2; LEDGF integ inh: 1; MBD2 DNA inh: -4; UHRF1 MBD2 ctr: -2

Results for N#Cc1ccc(CSc2nc3sc4c(c3c(=O)n2-c2ccc(Br)cc2)CCCC4)cc1 ?
TDP2 absorb: 3; LEDGF integ inh: 2; MBD2 DNA inh: 4; UHRF1 MBD2 ctr: 2

Results for COc1cc(C2C3=C(COC3=O)Oc3cc4c(cc32)OCO4)cc(OC)c1OC (configuration not stated) ?
TDP2 absorb: 12; LEDGF integ inh: -2; MBD2 DNA inh: 2; UHRF1 MBD2 ctr: 0

Results for COc1cc(Cc2nccc3cc(OC)c(OC)cc23)c(S(=O)(=O)O)cc1OC ?
TDP2 absorb: 41*; LEDGF integ inh: 5; MBD2 DNA inh: 3; UHRF1 MBD2 ctr: 13; TDP2 confirm: 4

Results for COc1ccc(C)cc1NC(=O)CCNC(=O)c1ccco1 ?
TDP2 absorb: 26*; LEDGF integ inh: 3; MBD2 DNA inh: -3; UHRF1 MBD2 ctr: 1; TDP2 confirm: 8

Results for CC1(C)c2cc(O)ccc2OC1N1CCOCC1 (configuration not stated) ?
TDP2 absorb: 25*; LEDGF integ inh: 1; MBD2 DNA inh: 2; UHRF1 MBD2 ctr: -4; TDP2 confirm: 12

Results for Cc1ccc(S(=O)(=O)/N=C2/NC(=O)/C(=C/c3ccccc3)S2)cc1 ?
TDP2 absorb: 29*; LEDGF integ inh: 0; MBD2 DNA inh: 1; UHRF1 MBD2 ctr: 0; TDP2 confirm: 11

How did COc1cc(O)c(NC(C)=O)c2nonc12 do in these assays?
TDP2 absorb: 48*; LEDGF integ inh: 8; MBD2 DNA inh: -1; UHRF1 MBD2 ctr: 8; TDP2 confirm: 24

What do the screens show for `O=C1C(=O)N(c2nccs2)C(c2ccccc2F)/C1=C(\O)c1ccc2c(c1)OCCO2` (configuration not stated)?
TDP2 absorb: 26*; LEDGF integ inh: 4; MBD2 DNA inh: 9; UHRF1 MBD2 ctr: 23*; TDP2 confirm: -1

Results for COc1cccc(N(CC(=O)NC2CCCCC2)C(=O)CCC(=O)Nc2nccs2)c1 ?
TDP2 absorb: 29*; LEDGF integ inh: 2; MBD2 DNA inh: 2; UHRF1 MBD2 ctr: -3; TDP2 confirm: 4

Results for COc1c(N2C[C@@H]3CCCN[C@@H]3C2)c(F)cc2c(=O)c(C(=O)O)cn(C3CC3)c12 ?
TDP2 absorb: -3; LEDGF integ inh: 1; MBD2 DNA inh: -4; UHRF1 MBD2 ctr: 0

How did CCOc1c(C(N)=O)cc([N+](=O)[O-])cc1[N+](=O)[O-] do in these assays?
TDP2 absorb: -2; LEDGF integ inh: 4; MBD2 DNA inh: -4; UHRF1 MBD2 ctr: -2

What do the screens show for `CN(C)CCC(c1ccccc1)c1ccccn1` (configuration not stated)?
TDP2 absorb: 6; LEDGF integ inh: -3; MBD2 DNA inh: -3; UHRF1 MBD2 ctr: 2

How did Nc1ccc2nn(-c3ccc(F)cc3)nc2c1 do in these assays?
TDP2 absorb: 34*; LEDGF integ inh: -7; MBD2 DNA inh: -2; UHRF1 MBD2 ctr: -4; TDP2 confirm: 12

Results for CC(=O)Nc1ccc(S(=O)(=O)/N=C2\C(=O)c3ccccc3C([O-])=C2n2cc[n+](-c3ccccn3)c2)cc1 ?
TDP2 absorb: 37*; LEDGF integ inh: 5; MBD2 DNA inh: -4; UHRF1 MBD2 ctr: 44*; TDP2 confirm: 23

How did O=C(CN1C(=O)S/C(=C\c2ccc(F)cc2)C1=O)Nc1cccc(S(=O)(=O)NCc2ccco2)c1 do in these assays?
TDP2 absorb: 27*; LEDGF integ inh: -2; MBD2 DNA inh: -3; UHRF1 MBD2 ctr: -3; TDP2 confirm: 0

Results for Cc1ccc(-n2nc3c(c2NC(=O)C2CC2)CS(=O)(=O)C3)cc1 ?
TDP2 absorb: 27*; LEDGF integ inh: 0; MBD2 DNA inh: -2; UHRF1 MBD2 ctr: 2; TDP2 confirm: 7

What do the screens show for `O=C1C(Cl)=C(NC(=O)c2ccccc2)C(=O)C(Cl)=C1NC(=O)c1ccccc1`?
TDP2 absorb: 59*; LEDGF integ inh: 2; MBD2 DNA inh: -5; UHRF1 MBD2 ctr: -2; TDP2 confirm: 33*

What do the screens show for `COc1ccc(C(=O)NNC(=O)CSc2nc3c(c(=O)n(C)c(=O)n3C)n2C)cc1`?
TDP2 absorb: 25*; LEDGF integ inh: -1; MBD2 DNA inh: 1; UHRF1 MBD2 ctr: -4; TDP2 confirm: 7

How did O=C(NCC(c1ccco1)N1CCOCC1)c1c(F)cccc1F (configuration not stated) do in these assays?
TDP2 absorb: 25*; LEDGF integ inh: -2; MBD2 DNA inh: 2; UHRF1 MBD2 ctr: -1; TDP2 confirm: -2

Bioassay records from PubChem.
